# From ChEMBL document CHEMBL1134507, “Potential new antitumor agents from an innovative combination of demethylcantharidin, a modified traditional Chinese medicine, with a platinum moiety” (J Med Chem, 2001)
# Activity calls are given as the source filed them. No cut-off for these calls is given here.
# Tests used:
# L1210 [1] = test: Growth inhibitory activity against L1210 mouse leukemia cancer cell line; type: functional, cell-based
# Summary of the method: (§1)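 Tetrazolium (MTT) assay. Drug treatment began 24 h after cell seeding, exposure lasted 72 h, and the MTT test followed. Read-out was IC50.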
# Mus musculus [2] = test: Toxicity in male nude mice measured as N (no. of deaths), at 2 mg/kg (ip) given on days 1, 5 and 9; type: organism-based; set-up: dose 2 mg/kg; conditions: in vivo
# Summary of the method: (§2)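 SK-Hep-1 human liver tumor cells inoculated sc into male nude mice. Dosing began once tumors reached 5 mm × 5 mm, given ip on days 1, 5 and 9. Vehicle was normal saline for the reference platinum drug and 5% dextrose for the other Pt complexes. Controls received saline or 5% dextrose. Recorded: T/C (%), body-weight change at nadir, and deaths per group.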
# L1210 [3] = test: Cytotoxicity against […]sensitive mouse leukemia, assessed by MTT assay after 72 hr of compound exposure; type: functional, cell-based
# Summary of the method: (§3)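 MTT cytotoxicity assay run on cisplatin-sensitive parental cells and cisplatin-resistant sublines. Drug exposure was 72 h for L1210 and 96 h for NCI:H460. IC50 determined for each cell line. Fold resistance = IC50 in resistant cells divided by IC50 in parental cells.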
# NCI-H460 [4] = test: Cytotoxicity against NCI-H460-sensitive Human Nonsmall Cell Lung Cancer cell line assessed by MTT assay after 96 hr of compound exposure; type: functional, cell-based; summary of the method: as §3
# Mus musculus [5] = test: Toxicity in male nude mice measured as N (no. of deaths), at 4 mg/kg (ip) given on days 1, 5 and 9; type: organism-based; set-up: dose 4 mg/kg; conditions: in vivo; summary of the method: as §2
# SK-OV-3 = test: Growth inhibitory activity against SK-OV-3 human ovarian cancer cell line; type: functional, cell-based; summary of the method: as §1
# MDA-MB-231 = test: Growth inhibitory activity against MDA-MB-231 human breast cancer cell line; type: functional, cell-based; summary of the method: as §1
# L1210 [6] = test: Cytotoxicity against Cisplatin-resistant L1210-resistant mouse leukemia, assessed by MTT assay after 72 hr of compound exposure (resistance level); type: functional, cell-based; summary of the method: as §3
# Mus musculus [7] = test: Toxicity in male nude mice measured as N (no. of deaths), at 8 mg/kg (ip) given on days 1, 5 and 9; type: organism-based; set-up: dose 8 mg/kg; conditions: in vivo; summary of the method: as §2
# SK-HEP1 = test: Growth inhibitory activity against SK-Hep1 human liver cancer cell line; type: functional, cell-based; summary of the method: as §1
# NCI-H460 [8] = test: Cytotoxicity against NCI-H460-resistant Human Nonsmall Cell Lung Cancer cell line assessed by MTT assay after 96 hr of compound exposure (resistance level); type: functional, cell-based; summary of the method: as §3
# NCI-H460 [9] = test: Growth inhibitory activity against NCI-H460 human lung cancer cell line; type: functional, cell-based; summary of the method: as §1
# NTERA-2-cl-D1 = test: Growth inhibitory activity against […]-cl-D1 human testicular cancer cell line; type: functional, cell-based; summary of the method: as §1
# COLO 320DM = test: Growth inhibitory activity against COLO-320-DM human colon cancer cell line; type: functional, cell-based; summary of the method: as §1
# Mus musculus [10] = test: Toxicity in male nude mice measured as N (no. of deaths), at 10 mg/kg (ip) given on days 1, 5 and 9; type: organism-based; set-up: dose 10 mg/kg; conditions: in vivo; summary of the method: as §2
# Mus musculus [11] = test: In vivo antitumor activity in SK-Hep-1 sc-Inoculated Xenograft in male nude mice dosed at 75 mg/kg (ip)on days 1,5 and 9; Not active; type: functional, organism-based; set-up: dose 75 mg/kg
# Summary of the method: (§4)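 Male nude mice bearing subcutaneous SK-Hep-1 human liver tumor xenografts. Dosing started once tumors reached 5 mm × 5 mm, given ip on days 1, 5 and 9. Cisplatin was given in normal saline and other Pt complexes in 5% dextrose; controls received either vehicle. T/C (%), weight change at nadir and deaths recorded.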
# Mus musculus [12] = test: Ratio of the relative tumor volume in the Tx group over the control group at day 60, at 100 mg/kg dose (ip) given on days 1, 5 and 9 (In vivo antitumor activity in nude mice); type: functional, organism-based; set-up: dose 100 mg/kg
# Mus musculus [13] = test: Ratio of the relative tumor volume in the Tx group over the control group at day 60, at 75 mg/kg dose (ip) given on days 1, 5 and 9 (In vivo antitumor activity in nude mice); type: functional, organism-based; set-up: dose 75 mg/kg
# Mus musculus [14] = test: In vivo antitumor activity in SK-Hep-1 sc-Inoculated Xenograft in male nude mice dosed at 50 mg/kg (ip)on days 1,5 and 9; Not active; type: functional, organism-based; set-up: dose 50 mg/kg; summary of the method: as §4
# Mus musculus [15] = test: In vivo antitumor activity in SK-Hep-1 sc-Inoculated Xenograft in male nude mice dosed at 100 mg/kg (ip)on days 1,5 and 9; type: functional, organism-based; set-up: dose 100 mg/kg; summary of the method: as §4
# Mus musculus [16] = test: In vivo antitumor activity in SK-Hep-1 sc-Inoculated Xenograft in male nude mice dosed at 120 mg/kg (ip)on days 1,5 and 9; type: functional, organism-based; set-up: dose 120 mg/kg; summary of the method: as §4
# Mus musculus [17] = test: Ratio of the relative tumor volume in the Tx group over the control group at day 60, at 50 mg/kg dose (ip) given on days 1, 5 and 9 (In vivo antitumor activity in nude mice); type: functional, organism-based; set-up: dose 50 mg/kg
# Mus musculus [18] = test: Ratio of the relative tumor volume in the Tx group over the control group at day 60, at 120 mg/kg dose (ip) given on days 1, 5 and 9 (In vivo antitumor activity in nude mice); type: functional, organism-based; set-up: dose 120 mg/kg
# Mus musculus [19] = test: Ratio of the relative tumor volume in the Tx group over the control group at day 60, at 25 mg/kg dose (ip) given on days 1, 5 and 9 (In vivo antitumor activity in nude mice); type: functional, organism-based; set-up: dose 25 mg/kg
# Mus musculus [20] = test: In vivo antitumor activity in SK-Hep-1 sc-Inoculated Xenograft in male nude mice dosed at 25 mg/kg (ip)on days 1,5 and 9; Not active; type: functional, organism-based; set-up: dose 25 mg/kg; summary of the method: as §4
# Mus musculus [21] = test: In vivo antitumor activity in SK-Hep-1 sc-Inoculated Xenograft in male nude mice dosed at 10 mg/kg (ip)on days 1,5 and 9; type: functional, organism-based; set-up: dose 10 mg/kg; summary of the method: as §4
# Mus musculus [22] = test: Ratio of the relative tumor volume in the Tx group over the control group at day 60, at 4 mg/kg dose (ip) given on days 1, 5 and 9 (In vivo antitumor activity in nude mice); type: functional; summary of the method: as §2
# Mus musculus [23] = test: Ratio of the relative tumor volume in the Tx group over the control group at day 60, at 10 mg/kg dose (ip) given on days 1, 5 and 9 (In vivo antitumor activity in nude mice); type: functional, organism-based; set-up: dose 10 mg/kg
# Mus musculus [24] = test: Ratio of the relative tumor volume in the Tx group over the control group at day 60, at 2 mg/kg dose (ip) given on days 1, 5 and 9 (In vivo antitumor activity in nude mice); type: functional; summary of the method: as §2
# Mus musculus [25] = test: In vivo antitumor activity in SK-Hep-1 sc-Inoculated Xenograft in male nude mice dosed at 4 mg/kg (ip)on days 1,5 and 9; type: functional, organism-based; set-up: dose 4 mg/kg; summary of the method: as §4
# Mus musculus [26] = test: In vivo antitumor activity in SK-Hep-1 sc-Inoculated Xenograft in male nude mice dosed at 2 mg/kg (ip)on days 1,5 and 9; Not active; type: functional, organism-based; set-up: dose 2 mg/kg; summary of the method: as §2
# Mus musculus [27] = test: Ratio of the relative tumor volume in the Tx group over the control group at day 60, at 8 mg/kg dose (ip) given on days 1, 5 and 9 (In vivo antitumor activity in nude mice); type: functional; summary of the method: as §2
# Mus musculus [28] = test: In vivo antitumor activity in SK-Hep-1 sc-Inoculated Xenograft in male nude mice dosed at 8 mg/kg (ip)on days 1,5 and 9; type: functional; summary of the method: as §2
# Mus musculus [29] = test: Toxicity in male nude mice measured as N (no. of deaths), at 75 mg/kg (ip) given on days 1, 5 and 9; type: organism-based; set-up: dose 75 mg/kg; conditions: in vivo; summary of the method: as §2
# L1210 [30] = test: Cytotoxicity against […]resistant mouse leukemia, assessed by MTT assay after 72 h of compound exposure (resistance level); type: functional, cell-based; summary of the method: as §3
# Mus musculus [31] = test: Toxicity in male nude mice measured as N (no. of deaths), at 25 mg/kg (ip) given on days 1, 5 and 9; type: organism-based; set-up: dose 25 mg/kg; conditions: in vivo; summary of the method: as §2
# Mus musculus [32] = test: Toxicity in male nude mice measured as N (no. of deaths), at 50 mg/kg (ip) given on days 1, 5 and 9; type: organism-based; set-up: dose 50 mg/kg; conditions: in vivo; summary of the method: as §2
# Mus musculus [33] = test: Toxicity in male nude mice measured as N (no. of deaths), at 100 mg/kg (ip) given on days 1, 5 and 9; type: organism-based; set-up: dose 100 mg/kg; conditions: in vivo; summary of the method: as §2
# Mus musculus [34] = test: Toxicity in male nude mice measured as N (no. of deaths), at 120 mg/kg (ip) given on days 1, 5 and 9; type: organism-based; set-up: dose 120 mg/kg; conditions: in vivo; summary of the method: as §2
# Mus musculus [35] = test: In vivo antitumor activity in SK-Hep-1 sc-Inoculated Xenograft in male nude mice dosed at 4 mg/kg (ip)on days 1,5 and 9; Not active; type: functional, organism-based; set-up: dose 4 mg/kg; summary of the method: as §2
# Mus musculus [36] = test: In vivo antitumor activity in SK-Hep-1 sc-Inoculated Xenograft in male nude mice dosed at 10 mg/kg (ip)on days 1,5 and 9; Acutely toxic; type: functional, organism-based; set-up: dose 10 mg/kg; summary of the method: as §2
Compound,IC50 (L1210 [1]),IC50 (L1210 [3]),IC50 (NCI-H460 [4]),IC50 (SK-OV-3),IC50 (MDA-MB-231),IC50 (SK-HEP1),IC50 (NCI-H460 [8]),IC50 (NCI-H460 [9]),IC50 (NTERA-2-cl-D1),IC50 (COLO 320DM),T/C (Mus musculus [22]),T/C (Mus musculus [24]),Weight change at nadir (Mus musculus [26]),T/C (Mus musculus [27]),Weight change at nadir (Mus musculus [28]),further results
CISPLATIN [listing 1 of 2 here],0.51 µM,1.01 µM,0.59 µM,15.2 µM,65.7 µM,54.1 µM,4.96 µM,11.3 µM,0.19 µM,11.9 µM,–,–,–,–,–,No. of deaths (Mus musculus [2]): 1; No. of deaths (Mus musculus [5]): 4; IC50 (L1210 [6]): 14.5 µM; No. of deaths (Mus musculus [7]): 4; No. of deaths (Mus musculus [10]): 4
CARBOPLATIN [listing 1 of 2 here],–,–,–,–,–,–,–,–,–,–,–,–,–,–,–,Weight change at nadir (Mus musculus [11]): inactive; T/C (Mus musculus [12]): 67.8%; T/C (Mus musculus [13]): 44.9%; Weight change at nadir (Mus musculus [14]): inactive; Weight change at nadir (Mus musculus [15]): -21%; Weight change at nadir (Mus musculus [16]): -40%; T/C (Mus musculus [17]): 109%; T/C (Mus musculus [18]): 62.8%; T/C (Mus musculus [19]): 87.5%; Weight change at nadir (Mus musculus [20]): inactive
CISPLATIN [listing 2 of 2 here],–,–,–,–,–,–,–,–,–,–,81.1%,87.5%,inactive,47.1%,-35%,Weight change at nadir (Mus musculus [21]): -40%; T/C (Mus musculus [23]): 39.6%; Weight change at nadir (Mus musculus [25]): -25%
CARBOPLATIN [listing 2 of 2 here],10.1 µM,17.8 µM,17.8 µM,149 µM,1080 µM,501 µM,54.6 µM,60.3 µM,2.75 µM,188 µM,–,–,–,–,–,No. of deaths (Mus musculus [29]): 2; IC50 (L1210 [30]): 138 µM; No. of deaths (Mus musculus [31]): 1; No. of deaths (Mus musculus [32]): 2; No. of deaths (Mus musculus [33]): 5; No. of deaths (Mus musculus [34]): 4
O=C1OC(=O)C2C3CCC(O3)C12 (stereo unspecified) [DEMETHYL-CANTHARIDIN],–,–,–,–,–,–,–,–,–,–,66.1%,63.2%,inactive,34.8%,-20%,Weight change at nadir (Mus musculus [35]): inactive; Weight change at nadir (Mus musculus [36]): Toxic
